# Data published in ChEMBL document CHEMBL4513216, “Probing the Open Global Health Chemical Diversity Library for Multistage-Active Starting Points for Next-Generation Antimalarials” (ACS Infect Dis, 2020).
# Test: Toxicity liver stage against HepG2, at 10uM
# Assay type: cell-based
# Design: test concentration 10 uM, cell line HepG2-A16-CD81EGFP
# Settings: human, HepG2-A16-CD81EGFP cells; read-out: INHIBITION
# Outline: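 Uninfected HepG2-A16-CD81EGFP cells, 3 × 10^3 per well, 1536-well, plated on prespotted compound at 10 μM final, parasite-free screening media added to match infected plates; puromycin 10 μM positive, DMSO 0.5% negative; run in parallel with 48 h PbLuc assay at 37 °C, 5% CO2; viability by CellTiter-Glo luminescence, normalized to controls.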
row,SMILES,cytotoxicity at 10 µM [%]
1,Cc1ccc(Oc2ncccc2C(=O)N(C)CCCN(C)C)cc1,1.73
2,CNC(=O)c1cc2c(nc1NCC(C)C)CCN(S(=O)(=O)N(C)C)CC2,-151
3,CCCN(Cc1nc(-c2ccoc2)oc1C)CC1CCCO1 (stereo not given),2.4
4,CCn1ccnc1CN1CCN(c2cc(C)nc(C3CCCN3)c2)CC1 (stereo not given),2.19
5,COCC1(C(=O)N2CCC(c3nccn3CC3CC3)CC2)CCC1,4.5
6,COCc1ccccc1C(=O)NCC(O)c1ccccc1F (stereo not given),-3.67
7,Cc1ccc(Oc2ncccc2C(=O)N(C)CCCN(C)C)c(C)c1,-1.16
8,CCN(Cc1cnn(CC)c1)C(=O)Cn1c(=O)ccc2ccccc21,2.37
9,Fc1ccc2[nH]c3c(c2c1)CCN1C(c2ccncc2)N2CCC31CC2 (stereo not given),4.67
10,Cc1cc(NCCc2cnccn2)nc(-c2ccccc2O)n1,10.9
11,c1ccc2sc(N3CCCN(c4ncnc5c4CCNC5)CC3)nc2c1,31.2
12,Cc1nc(C2CCCN(C(=O)c3ccc(Cn4cccn4)o3)C2)no1 (stereo not given),-6.38
13,Cc1cc2c(=O)n3c(nc2s1)CCN(C(=O)c1ccnn1C(C)C)CC3,-6.46
14,O=C(NCCNc1ncccn1)c1ccc(Cl)s1,4.6
15,COc1ncccc1N(C)C(=O)Cn1cc(-c2ccccc2)nn1,-1.11
16,CN(Cc1nnc(C2CC2)o1)CC1CCCN1c1cccnn1 (stereo not given),-6.54
17,NCCc1nc(N(Cc2nccs2)C2CC2)c2ccccc2n1,-16.1
18,CN(C)CCNc1cc(-c2ncccn2)c2cc[nH]c2n1,6.39
19,CNC(=O)Cc1ccc(NC(=O)NCc2nc(C)sc2C)cc1,-4.36
20,NC1CCN(C(=O)c2cnc(Cc3c(Cl)cccc3Cl)nc2O)C1 (stereo not given),-0.803
21,O=C(Nc1ccc(F)c(F)c1)N1CCC2(CCC(=O)N(C3CC3)C2)CC1,-0.381
22,Cc1nc(S(=O)(=O)CCn2cccn2)n(C2CCCC2)c1C,-0.829

row,SMILES,cytotoxicity at 10 µM [%]
1,COc1cc(Br)c(CNC(C)c2nnc3n2CCC3)cc1OC (stereo not given),-43.2
2,NCC1CN(c2nc(-c3cccnc3)nc3c2CCNCC3)CCO1 (stereo not given),-17.6
3,O=C1CC(NCc2cnc(N3CCCC3)nc2)CN1c1ccccc1 (stereo not given),-4.56
4,COCC(=O)Nc1ccc2c(c1)CN(C(=O)c1ccco1)CC2,7.58
5,CC(C)N(C)CC(=O)N1CCCC(n2ccnc2)C1 (stereo not given),5.56
6,CNC(=O)C1CCCCN1C(=O)C1CCN(S(C)(=O)=O)CC1 (stereo not given),6.03
7,Cc1ccc(NC(=O)CN2CCCNC2=O)c(SC(F)(F)F)c1,-1.96
8,c1cc2nccc(CC3CCCN(Cc4ncc[nH]4)CC3)c2cn1 (stereo not given),-2.06
9,COCCC(=O)NCc1ccc(-c2ccccc2C(=O)O)nc1,2.28
10,O=C(NCC(O)c1ccoc1)Nc1cccs1 (stereo not given),-11.1
11,CCCn1ccnc1CN1CCN(C2CCOCC2)CC(C(N)=O)C1 (stereo not given),-24.4
12,Cc1nn(C)c(C)c1C1CCCN1Cc1cccc(C(=O)N(C)C)c1 (stereo not given),-11.9
13,CNC(=O)C1(Cc2cc(C(C)C)no2)CCN(Cc2cccnc2)C1 (stereo not given),4.61
14,CCN(Cc1ccncc1)C(=O)c1cn(CCC2CCCCC2)nn1,10.5
15,CNC(=O)[C@@H]1[C@H]2CN(Cc3ccccn3)CCN2C[C@H]1c1ccccc1,3.38
16,COCCNC(=O)NC(C)COc1ccc(F)cc1F (stereo not given),4.14
17,Cc1nc(CN2CCCCC2Cn2cccn2)nc2ccccc12 (stereo not given),-41.5
18,CC(=O)c1ccc(OCC(=O)NS(=O)(=O)c2ccc(C)s2)cc1,-8.9
19,CC(C)[C@@H]1CN(C(=O)NCCc2ccccc2)C[C@H]1NS(=O)(=O)N(C)C,3.08
20,O=C([C@@H]1CC[C@@H]2[C@@H](CCN2Cc2cccs2)O1)N1CCCCO1,-2.33
21,Cc1nc2c(c(NCC(c3ccccc3C)N(C)C)n1)CCNC2 (stereo not given),19.2
22,CCS(=O)(=O)N1CCCCC1c1nc(C(C)C)no1 (stereo not given),13.6

row,SMILES,cytotoxicity at 10 µM [%]
1,O=C(O)c1ccc2c(c1)C1(CCCCC1)CN2C(=O)c1cccs1,3.01
2,COc1ccc2cc(NC(=O)CCNc3ncccn3)cnc2c1,-43
3,CCCS(=O)(=O)N1CCO[C@H]2[C@@H](Oc3cccnc3)CC[C@@H]21,-3.15
4,CC(C)(C)N1CC(C(=O)NCc2cn3cccnc3n2)CC1=O (stereo not given),-0.591
5,CCNC(=O)[C@@H]1C[C@@H](n2cc(CC3CCCCC3)nn2)CN1,5.42
6,CCOc1ccccc1CNC(=O)c1cnn(CC)c1C(F)(F)F,3.67
7,O=C(NCC1CC1)[C@H]1CC[C@@H]2[C@@H](CCN2Cc2ccoc2)O1,-14.1
8,CC(=O)Nc1nc(C(=O)NCCOc2ccccc2)cs1,6.11
9,COc1ccc(OCCNC(=O)N2CCS(=O)(=O)CC2)cc1,-6.95
10,CNS(=O)(=O)CC(=O)N1CCC(c2ccc(F)c(F)c2)CC1,0.696
11,CN1C(=O)CC(c2ccccc2)C12CCN(c1ncccn1)CC2 (stereo not given),-99.4
12,CC[C@H](N)C(=O)Nc1nn(CC(F)(F)F)c2cc(OC(C)C)ccc12,-2.8
13,CNC(=O)c1nc2c(s1)CCN(C(=O)c1cccnc1)CC2,6
14,c1csc(CN2CCc3ncnc(C4CCOC4)c3CC2)n1 (stereo not given),4.53
15,CN(CCc1ccccc1)Cc1c(C2CCNCC2)[nH]c2ncccc12,55.5
16,CC(=O)NCC1CCCN(C(=O)Cc2c(C)noc2C)C1 (stereo not given),17.4
17,CCc1ccc(C(=O)N2CCCC(CNS(C)(=O)=O)C2)o1 (stereo not given),-19.7
18,Cc1n[nH]c(C)c1NC(=O)NCc1cc[nH]n1,-5.18
19,Cc1c(C)n(Cc2ccccn2)c2nc3c(c(N)c12)CCCC3,8.37
20,COCCNS(=O)(=O)c1ccc(Cl)c(C(=O)N(C)Cc2ccsc2)c1,-1.39
21,CCOCC(=O)N1C[C@@H]2CC[C@H]1CN(C(=O)c1ccncc1)C2,0.0793
22,O=C(NCCOc1ccc(Cl)cn1)Nc1nccs1,11.3

row,SMILES,cytotoxicity at 10 µM [%]
1,CC(c1nc(C2CC2)no1)N1CCN(CCCN2CCCC2=O)CC1 (stereo not given),-13.4
2,CCS(=O)(=O)NCCNC(=O)c1cc(Cl)c2c(c1)OCCCO2,5.98
3,CCc1nnc(C(C)N2CCN(CCC(C)(C)C)CC2)o1 (stereo not given),6.61
4,O=C1COc2cc(C(=O)N3CCCC(n4cccn4)C3)ccc2N1 (stereo not given),-22.6
5,Cc1n[nH]cc1C(=O)N1CCCC1c1cc[nH]n1 (stereo not given),-23.1
6,Cc1ccc(C(=O)N2CCCCC2CNC(N)=O)s1 (stereo not given),-0.519
7,CCC1CN(CCNS(C)(=O)=O)c2ccccc2O1 (stereo not given),-2.67
8,CCCc1nc(C(=O)N2CCCn3nc(CCC(=O)O)cc3C2)cs1,-9.84
9,Fc1ccccc1CN1C[C@@H](OCc2ccncc2)[C@H]2OCCC[C@H]21,-4.81
10,COc1ccccc1S(=O)(=O)Nc1ccc2c(C(=O)O)c[nH]c2c1,-11.1
11,COCC1CN(Cc2ccccn2)Cc2cn(C)nc21 (stereo not given),-78.6
12,CC(=O)NC[C@@H]1C=C(C)[C@H](CC(=O)NCCN(C)C)C[C@H]1C(C)C,0.939
13,Cc1ccc(-c2nc(CN3CCCC3Cn3cncn3)cs2)o1 (stereo not given),-7.88
14,CCNC(=O)[C@@H]1C[C@H](NC(=O)c2cc(CC)n[nH]2)CN1Cc1ccsc1,-5.92
15,Cc1c[nH]c(C2CCCN(Cc3cccc(C(=O)O)c3)C2)n1 (stereo not given),9.59
16,CC(=O)N1CCC2(CC1)CC[C@@]1(C(=O)N(C)C)CN(S(C)(=O)=O)C[C@@H]21,-1.56
17,Cc1cc(S(C)(=O)=O)c(C)c(S(=O)(=O)NC2CCCC2)c1,12.8
18,O=C(Nc1ccc2c(c1)OCCO2)c1ccc(=O)[nH]n1,18.1
19,Cc1cnc(CN(C)C2CCN(Cc3nc4ccccc4s3)C2)o1 (stereo not given),-7.97
20,COCC(=O)N1CCC2(CC1)CN(c1ccccn1)CCO2,-71.2
21,Cc1ccc(-c2noc(CC[C@@H]3CCCN4CCCC[C@H]34)n2)nn1,-4.56
22,CCNc1ncc(C(=O)NC(c2ccccc2)c2ccco2)cn1 (stereo not given),5.94

row,SMILES,cytotoxicity at 10 µM [%]
1,Cn1nc(C2CCCN(Cc3cccc(F)c3)C2)c2nccnc21 (stereo not given),-3.96
2,CC[C@@H](CO)Nc1cc(-c2cn[nH]c2)ncn1,-4.78
3,Cc1cnn(CC2CCCCN2Cc2cnc(C)s2)c1 (stereo not given),-11.3
4,Cc1noc(CCCC(=O)NC(C)c2nnc3n2CCCCC3)n1 (stereo not given),3.21
5,CC(C)=CCCC1(C)CCC(=O)N(CCc2nc(N)cc(O)n2)C1 (stereo not given),0.361
6,Cc1nc(C2(NCC(=O)NCc3cccs3)CCCCC2)no1,1.17
7,Cc1nc(CN2CCCC(Cn3cncn3)C2)no1 (stereo not given),4.34
8,CNC(=O)[C@H]1C[C@@H]2CN(C(=O)c3ccc(C)o3)C[C@@H]2N1S(C)(=O)=O,-2.33
9,CCC(CNC(=O)Cc1cc(C)on1)Oc1cccc(F)c1 (stereo not given),-48.2
10,N#Cc1ccc(CSCCN2CCOCC2)cc1,4.2
11,O=C(c1ccc[nH]1)N1CCN(CC2CCOc3ccccc3C2)CC1 (stereo not given),4.03
12,COCc1nc(C(=O)N(Cc2ccccc2)CC(C)C(=O)O)cs1 (stereo not given),4
13,COc1ncccc1C(=O)N1CCc2c(ncnc2N2CCOCC2)C1,-3.5
14,Cc1noc(C)c1CN1CC2(CCCCN2c2cncnc2)CC1=O (stereo not given),4.13
15,CCc1nccn1CC(=O)Nc1cccc(C(=O)N(C)C)c1,-6.77
16,CC(C)(C)c1noc(CCCC(=O)NCC2CCS(=O)(=O)C2)n1 (stereo not given),-15.4
17,CC(=O)N1N=C(c2ccco2)OC1C(=O)NCCc1ccc(O)cc1 (stereo not given),-1.19
18,O=C(NCC1(O)CCOc2ccccc21)Nc1ccc2c(c1)OCO2 (stereo not given),-5.12
19,Cc1nc(C)n(CC2CCCN2Cc2cn3c(C)cccc3n2)n1 (stereo not given),2.02
20,CSCC(CCO)NC(=O)c1cccc(Cl)c1F (stereo not given),19
21,O=C(NCCc1nc(-c2ccccn2)no1)c1ccc(C2CCCO2)s1 (stereo not given),5.65
22,COc1ccc(-c2n[nH]cc2CN(C)CCCN2CCOCC2)c(F)c1,-2.26
